Screening results (PubChem)
PKD1 inh – inhibitors of human PKD1 kinase; inhibition, % (concentration not given with the values); AID 797; hit rate 0.056% among 200,000; Q15139; PKD1 kinase fluorescence polarization assay
L major viab – Leishmania major promastigote growth inhibition; Leishmania major promastigotes, resazurin fluorescence viability; inhibition, % at 10 µM; hit rate 9% among 200,000;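 note: promastigotes grown with compound for 44 hours at 28 °C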
GSH bead fluor – GSH bead compound fluorescence profile; GSH beads flow cytometry, compound fluorescence 488/530 nm; active compounds read high; fluorescence (KMESF) at 10 µM; hit rate 0.25% among 190,000; AID 1776; in the data active = fluorescence above about 89;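 note: glutathione beads carrying GST-tagged Bcl family fusion proteins plus one bare bead set; values are compound well signal with DMSO vehicle wells as background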
ABCB1 block – human ABCB1 inhibition, ABCG2 as counter-screen; CCRF-Adr cells, JC-1 efflux, flow cytometry; inhibition, % at 6.6 µM; hit rate 0.067% among 190,000; in the data active = inhibition above about 40%;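 note: 0% = vehicle and 100% = reference inhibitor; higher value means more JC-1 retained so stronger ABCB1 efflux block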
ABCG2 block – inhibitors of human ABCG2 transporter, ABCB1 counter-screen. Q9UNQ0. IgMXP3 cells, JC-1 efflux, flow cytometry. inhibition, % at 6.6 µM. hit rate 0.1% among 190,000. AID 1325;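 active = inhibition above 80%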;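 note: 0% = DMSO and 100% = nicardipine control wells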
Target sequence (Q9UNQ0 whole entry, looked up): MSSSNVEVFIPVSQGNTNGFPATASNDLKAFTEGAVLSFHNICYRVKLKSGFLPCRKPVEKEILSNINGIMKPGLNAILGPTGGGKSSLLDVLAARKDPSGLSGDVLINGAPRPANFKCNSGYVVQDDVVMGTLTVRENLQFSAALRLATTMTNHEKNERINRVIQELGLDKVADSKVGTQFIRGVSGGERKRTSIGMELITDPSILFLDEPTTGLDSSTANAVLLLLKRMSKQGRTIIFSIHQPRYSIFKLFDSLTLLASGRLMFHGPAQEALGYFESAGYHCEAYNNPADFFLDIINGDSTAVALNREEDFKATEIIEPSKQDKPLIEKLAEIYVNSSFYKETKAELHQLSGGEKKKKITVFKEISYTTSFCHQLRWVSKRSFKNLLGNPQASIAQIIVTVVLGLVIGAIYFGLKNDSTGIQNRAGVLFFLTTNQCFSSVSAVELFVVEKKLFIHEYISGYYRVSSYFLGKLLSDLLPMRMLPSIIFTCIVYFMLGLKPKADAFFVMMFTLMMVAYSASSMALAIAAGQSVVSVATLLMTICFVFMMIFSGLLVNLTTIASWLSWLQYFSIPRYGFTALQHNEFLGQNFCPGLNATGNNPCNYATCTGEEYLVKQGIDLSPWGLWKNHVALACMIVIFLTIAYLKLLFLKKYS
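Read-out basis: Efflux inhibition in percent versus controls | Test system: ABCG2 IgMXP3 and barcoded ABCB1 CCRF-Adr cell mix | Quantity: 3 million cells/mL in well | Schedule: 10 min at 25 °C | Control set: Nicardipine as high control, DMSO as low control | Reagent: JC-1 as fluorescent efflux pump substrate | Signal: Flow cytometry of retained JC-1 fluorescence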
Avidin bead fluor – avidin bead compound fluorescence profile | Avidin beads, compound fluorescence 488/530 nm, flow cytometry; active compounds read high | fluorescence (KMESF) at 10 µM | hit rate 0.38% among 220,000; in the data active = fluorescence above about 47
* hit, by the source's call; / = no result given. Shown is part of a subset that was picked to be rich in hits. Cut-off read from the data, not from the text of the source, unless noted: active = inhibition above about 50%; inactive = the rest.

SMILES	PKD1 inh	L major viab	GSH bead fluor	ABCB1 block	ABCG2 block	Avidin bead fluor
S=C(NCCC1=CCCCC1)NCc1ccco1	-1	0	12	1	4	7
CC1SC(c2ccc(Cl)cc2)NC1=O (stereo not given)	-6	1	22	1	0	20
CCN(C(=O)CSc1nnnn1-c1cc(C)ccc1OC)C1CCS(=O)(=O)C1 (stereo not given)	-9	-6	267*	0	1	8
COC(=O)CSc1cc(C)nc2ccc(OC)cc12	-5	9	21	0	11	26
CN(C1CCCCC1)S(=O)(=O)c1ccc(C(=O)N2CCN(c3nc4ccccc4s3)CC2)cc1	-6	0	11	3	-1	7
CCc1cc(=O)oc2cc3occ(-c4ccc(OC)c(F)c4)c3cc12	-3	20	13	2	20	6
O=C(CCN1CCN(c2ccccc2)CC1)N/N=C/c1ccc([N+](=O)[O-])o1	-1	98*	18	0	3	9
COc1ccc2nc3oc(C(=O)Nc4ccc(OC)c(OC)c4)cc3cc2c1	-1	-6	31	0	-4	15
CN(C)CCC(=O)c1ccc2c(c1)OCO2	0	98*	26	1	5	38
O=C(CSc1ncnc2c1oc1ccccc12)Nc1nc2ccccc2s1	3	-4	26	-1	-2	4
CN(C)c1nnnn1-c1cccc(Oc2ncc(C(F)(F)F)cc2Cl)c1	-8	0	11	0	0	26
Cc1cc2nc(C3CCN(CC4COc5ccccc5O4)CC3)[nH]c2cc1C (stereo not given)	-5	91*	44	1	6	7
CCCCc1ccc(NC(=S)NCc2ccc(OC)cc2)cc1	10	16	11	0	-2	9
CCc1ccc2[nH]c(=O)c(CN(CCCN3CCOCC3)C(=O)Nc3cccc(Cl)c3)cc2c1	-17	84*	22	19	42	26
COc1ccc(-c2nn(-c3ccccc3)cc2/C=N/NC(=O)c2cccc(S(=O)(=O)Nc3ccccc3Cl)c2)cc1	5	81*	8	0	-3	5
c1ccc(C[n+]2cccc3c4ccccc4ccc32)cc1	-3	97*	10	0	4	14
Cc1ccc(S(=O)(=O)Nc2cc(C(=O)NCCN(C)C)ccc2N2CCCCC2)cc1	-6	87*	31	0	0	13
Oc1ccc(CN2CCN(c3ccccc3)CC2)c2cccnc12	-8	100*	36	0	0	7
Cc1ccc2nc3c(c(N)c2c1)CCN3c1ccccc1	-6	89*	31	-1	-2	12
COc1ccc(/C=N/NC(=O)c2ccc(N)cc2)cc1Cn1cc([N+](=O)[O-])cn1	-10	1	10	-1	-2	3
COc1cccc(C(=O)Oc2cc(-c3ccccc3)no2)c1	4	-6	32	0	2	13
O=C(/C=C/c1ccccc1[N+](=O)[O-])N1CCCCC1	-5	6	65	0	3	12
Cc1ccc(NC(=O)c2ccc(NCCN)c([N+](=O)[O-])c2)cc1	-11	89*	6	-1	-3	2
COc1cc(C)ccc1OCCOCCOc1ccccc1Br	-6	1	40	1	7	13
CCOC(=O)c1ccc(NC(=S)NCCCN2CCN(C3CCCCC3)CC2)cc1	-8	53*	67	1	3	12
SMILES	PKD1 inh	L major viab	GSH bead fluor	ABCB1 block	ABCG2 block	Avidin bead fluor
CCn1cc(C(=O)O)c(=O)c2cc(F)c(N/N=C/c3ccccc3[N+](=O)[O-])cc21	1	78*	4	-1	22	20
COc1ccc(-c2n(Cc3ccccc3)c3ccccc3[n+]2Cc2ccccc2)cc1	-6	100*	13	-1	0	10
CCOC(=O)c1c(C)[nH]c(C(=O)CSc2nccc(C)n2)c1C	5	75*	6	1	58	6
N#CC1=C(N)C2=CCCC[C@H]2[C@H](c2cccc(F)c2)C1(C#N)C#N	-7	81*	9	0	-2	7
O=C(NC(=S)NCCc1ccccc1)C1CCCCC1	10	88*	10	1	26	17
C=CCN1C(=O)S/C(=C/c2ccc(Sc3nc4ccccc4[nH]3)o2)C1=O	1	41	4	5	8	10
Nc1nc(Sc2c([N+](=O)[O-])cc(C(F)(F)F)cc2[N+](=O)[O-])n[nH]1	/	/	/	/	/	8
S=C(NC12CC3CC(CC(C3)C1)C2)N1CCCC1	-13	53*	7	0	2	15
CCC(NC(=O)c1ccccc1NC(=O)c1ccccc1)C(=O)O (stereo not given)	0	65*	55	0	1	8
COC(=O)CCC(=O)Nc1cc(S(=O)(=O)Nc2ccc(Cl)cc2)ccc1N1CCOCC1	-3	-4	10	0	3	8
CCCCN(C(=O)CSc1cc(C)c2ccc(OC)cc2n1)c1c(N)n(Cc2ccccc2)c(=O)[nH]c1=O	-5	0	8	0	-6	1
CN1CCOC(=O)/C1=N/Nc1cc(Cl)ccc1Cl	-3	25	11	3	19	10
C=CCc1cc(Cl)ccc1OCCCNCCO	-4	98*	10	0	0	10
O=C(CN(C(=O)CCC(=O)Nc1nccs1)c1ccc(F)c(Cl)c1)NCc1ccco1	9	90*	15	0	0	6
CC(C)CN1CCN(Cc2cccn2-c2cccnc2)CC1CCO (stereo not given)	-8	-4	12	1	1	11
CC(CCc1ccc(O)cc1)NC1C2CC3CC(C2)CC1C3 (stereo not given)	-2	71*	11	0	2	11
Cn1nc(NC(=O)C(F)(F)F)c2ncc(-c3ccc(Cl)cc3)nc21	/	/	/	/	/	13
CN1CCN(S(=O)(=O)c2ccc(NC(=O)Nc3cccc(Cl)c3)cc2)CC1	0	98*	23	-1	0	8
COc1ccc(C2=Nn3c(nnc3C3CCCCC3)SC2)cc1OC	0	50*	9	1	8	9
O=C(O)[C@H](Cc1ccccc1)NC(=O)N1CCOCC1	4	70*	49	0	0	8
COCCNC(=O)c1ccccc1NC(=O)CN(c1ccc2c(c1)OCO2)S(C)(=O)=O	-12	-2	30	1	23	11
